In the library only some 4.9% were active in any assay of this set; here they are far more common.
APP 5'UTR act: activators of APP 5'UTR luciferase reporter, primary screen, SH-SY5Y cells; SH-SY5Y APP 5'UTR luciferase reporter, luminescence; zero percent = DMSO vehicle wells; activation, % at 2 µM; actives 1% (n = 190,000);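 active = activation above a set limit, based on mean plus 3 SD of controls, cut at about 140% in these data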
STAT3 activator: IL-6 driven STAT3 reporter potentiators, primary screen, U3A cells, luciferase, luminescence, MLSCN library | IL-6 STAT3-luciferase reporter; 100% = signal with IL-6 EC80 alone | activation (% of control), % at 5.6 µM | actives 0.91% (n = 190,000) | AID 871, 2007;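 active = activation above the screen-wide mean of compound activation plus 3 SD, cut at about 130% in these data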;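 also: 0% = background luminescence of wells with medium and substrate only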
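Material: STAT3-luciferase reporter U3A cells. Controls: IL-6-treated wells, 100% activation. Read-out: % activation versus median of IL-6-stimulated wells. Probe or stimulus: IL-6 stimulus at 33 ng/mL final. Timing: compound 1 h, then IL-6 6 h at 37 °C. Signal: reporter luminescence signal.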
STAT1 inh: STAT1 signaling inhibitors, primary screen, cell-based, HTS, luciferase reporter; actives 0.35% (n = 200,000); inhibition, % at 5.5 µM; AID 920, 2007; NIH 3T3 STAT1-luciferase reporter, IFN-gamma, luminescence;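 active = inhibition above a set limit, the mean inhibition across all tested compounds plus 3 SD, cut at about 34% in these data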;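 also: 0% = IFN-gamma with DMSO and 100% = IFN-gamma with 300 µM nifuroxazide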
NF-kB neuron act: activators of NF-kB expression in neurons, primary screen, cell-based, HTS | fold change at 12.5 µM | actives 1.6% (n = 190,000) | human neuronal cells, NF-kB reporter expression; hits give high values | AID 1239, 2008; in the data active = fold change above about 3.3
STAT3 blocker: IL-6 driven STAT3 reporter inhibitors, primary screen, U3A cells, luciferase, luminescence, MLSCN library. IL-6 STAT3-luciferase reporter; host cell line lacks STAT1. inhibition, % at 5.5 µM. actives 0.89% (n = 190,000);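 active = inhibition above the mean inhibition across all screened compounds plus 3 SD, cut at about 44% in these data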;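 also: 0% = DMSO only wells and 100% = 100 µM nifuroxazide control wells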
STAT1 activator: STAT1 signaling activators, primary screen, cell-based, HTS, luciferase reporter; NIH 3T3 STAT1-luciferase reporter, IFN-gamma, luminescence; 100% = IFN-gamma alone, no compound; activation (% of control), % at 5.5 µM; actives 2.6% (n = 200,000); AID 932, 2007;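 active = activation above the screen-wide mean activation plus 3 SD, cut at about 130% in these data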;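 also: raw ratio to IFN-gamma control signal so 100% means no change and 0% no light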
* marks the source's active call; other numbers are inactive results; . = no result given.

SMILES	APP 5'UTR act	STAT3 activator	STAT1 inh	NF-kB neuron act	STAT3 blocker	STAT1 activator
O=c1nc(Nc2ccccc2)sc2ccc([N+](=O)[O-])cc12	15.9	102.4	-6.7	1.13	-8.1	106.1
CCCN1C=CC(=C2C(=O)c3ccccc3C2=O)C=C1	-81.0	8.7	91.6*	0.27	113.4*	14.7
Cc1cc(NC(=O)CSc2ccc(-c3nc4cc(C)c(C)cc4[nH]3)cn2)no1	24.9	96.2	-22.1	1.72	8.5	120.0
CCN1C(=O)/C(=C/C=C2/SCCN2C)SC1=S	106.5	51.4	-58.0	4.73*	59.0*	152.3*
Cc1ccc(NC(=O)CSC2=NN3CCCC(=O)N=C3S2)c(C)c1	13.1	.	0.6	3.32*	.	98.3
Cc1cc(C)nc(Nc2n[nH]c(-c3ccccc3C)n2)n1	94.2	91.3	-37.5	2.71	10.7	135.3*
O=C(Oc1ccc(Cl)c2cccnc12)c1ccco1	-21.9	98.9	-3.1	0.88	1.4	104.7
Cc1cc(NC(=O)COC(=O)c2cccc(OCc3ccccc3)c2)no1	-5.8	110.7	-6.0	1.19	-9.7	105.4
COCCn1nnnc1C(CC(C)C)N1CCN(c2cccc(OC)c2)CC1 (configuration not stated)	-15.4	111.9	-4.3	5.79*	-7.2	105.2
ClCc1ncc(-c2ccc(Cl)cc2)o1	-20.7	100.4	3.2	0.99	5.4	96.9
COCCCn1c(SCC(=O)N2CCc3ccccc32)nnc1-c1ccoc1C	0.1	135.8*	11.3	.	-36.3	89.7
CC(C)(C)N1CC(COc2ccccc2)OC1=O (configuration not stated)	12.4	108.6	-3.9	1.32	-5.9	103.5
Cn1nccc1C(=O)Nc1sc2c(c1C(N)=O)CCCC2	32.9	90.5	-50.0	1.5	19.2	146.4*
CN(C)c1cccc(C(=O)OCC(=O)N2CCc3ccccc3C2)c1	31.5	107.8	-7.7	1.13	-7.8	106.1
Cc1csc(NC(=O)CSc2nnc(-c3ccccc3)o2)n1	136.0*	110.9	-28.8	3.07	-4.7	126.5
CNC(=O)c1cc2c(s1)-c1ccccc1CC2	18.0	108.2	-50.9	1.97	-2.7	144.0*
O=C(/C=C/Nc1ccccc1Br)c1ccccn1	-15.7	9.6	93.7*	0.35	109.1*	16.6
O=C(c1cccc(S(=O)(=O)N2CCOCC2)c1)N(Cc1ccc(F)cc1)Cc1ccco1	0.8	134.0*	1.4	0.81	-29.2	97.8
Cc1nc(/C=C/c2ccccc2)[nH]c(=O)c1-c1ccccc1	76.5	89.0	-32.1	1.64	14.5	129.3*
CN=CC1=C(O)c2ccccc2C1=O	-4.6	102.5	-7.6	1.16	2.1	106.9
O=C(COC(=O)Cn1cnc2ccccc21)Nc1cc2c(cc1Cl)C(=O)c1ccccc1C2=O	72.5	112.8	-37.1	1.69	-12.3	135.6*
C=CCN1N=C(/C=C/c2ccc(C)cc2)CCC1=O	44.0	102.1	-39.5	2.07	3.5	136.9*
COc1ccc(-c2cc(-c3ccccc3)c(C#N)c(S(C)=O)n2)cc1 (configuration not stated)	.	109.5	-5.0	3.58*	-3.7	104.6
COc1ccccc1OCc1nc2ccccc2[nH]1	83.0	94.8	-34.2	4.01*	9.8	131.7*
O=C(O)CNC(=O)c1ccc(N2CCOCC2)cc1[N+](=O)[O-]	7.4	103.4	-0.7	1.2	-2.7	99.3
SMILES	APP 5'UTR act	STAT3 activator	STAT1 inh	NF-kB neuron act	STAT3 blocker	STAT1 activator
N#Cc1ccccc1NC(=O)CNc1ccccc1N1CCCCC1	-1.9	135.3*	5.9	0.82	-42.1	94.5
Cc1cc(C(=O)N/N=C/c2ccc3c(c2)OCO3)c(C)o1	21.4	98.8	-16.1	1.72	4.8	112.8
COc1ccc(C2c3[nH]c4ccccc4c3CCN2Cc2ccoc2)c(F)c1 (configuration not stated)	-4.7	118.3	0.7	0.87	-16.3	97.9
Cc1ccc(OCCN2C(=O)NC3(CCc4ccccc4C3)C2=O)cc1 (configuration not stated)	-10.5	107.3	-1.4	1.13	-5.8	101.3
CN(C)/C=C/C(=O)c1cnc(-c2ccccc2)s1	102.4	85.7	-34.1	3.76*	23.6	131.4*
COc1cccc(C(=O)NCCSc2ccc(F)cc2)c1	47.2	111.7	-42.1	4.76*	-11.8	138.5*
O=C(NCc1ccc(-c2nc3ccccc3s2)cc1)c1ccc(Br)o1	83.9	92.5	-40.6	1.66	7.6	137.0*
Cn1c(NC(=S)Nc2ccccc2)nc2ccccc21	160.3*	82.5	-47.3	1.12	21.2	141.5*
Cc1cccc(NC(=O)c2cnc3sccn3c2=O)n1	-15.1	96.2	-25.0	.	9.8	122.4
Cc1cccc(/C(N)=N/OC(=O)Cc2ccccc2)c1	45.6	100.3	-54.4	1.84	6.0	147.2*
CCOc1ccc(C(=O)/C=C/c2cn(CN3CCN(C)CC3)c3ccccc23)cc1	21.0	93.6	-11.9	3.42*	11.4	110.7
S=C(NCCCN1CCOCC1)Nc1ccc(-c2nc3ccccc3[nH]2)cc1	18.1	100.8	-9.1	0.99	3.8	105.1
O=C(COc1ccccc1Cl)c1ccc[nH]1	13.3	96.0	-23.1	1.41	6.4	120.3
Cc1cccc(-c2nnc3n2N=C(c2ccccc2)CS3)c1	6.0	86.8	2.8	1.09	17.5	97.4
CCCS/C(N)=N/N=C/c1cc(C)ccc1O	149.9*	100.9	-18.1	10.6*	3.4	116.8
COc1ccc(Br)cc1C(=O)Nc1cccc(NC(=O)c2ccco2)c1	-24.1	81.6	6.1	0.3	23.7	94.4
COc1ccc(C(C)=O)cc1CSc1nnc(Nc2c(C)cccc2C)s1	-6.5	106.5	-1.7	1.04	-3.5	101.5
CCC(C)NC(=O)COC(=O)c1ccc(Cl)cc1O (configuration not stated)	0.1	99.0	5.4	1.24	2.5	94.0
O=C(Nc1nc2c(ccc3ccccc32)s1)c1cc([N+](=O)[O-])ccc1N1CCOCC1	20.1	133.3*	-35.2	1.25	-30.8	131.1*
Cc1ccc(NC(=S)N2CCCC(c3nc4ccccc4[nH]3)C2)cc1 (configuration not stated)	0.3	109.8	5.5	0.55	-3.3	94.1
CCCOc1ccc(-c2csc(NC(=O)CN3C(=O)CCC3=O)n2)cc1	7.1	91.1	1.0	1.03	14.9	99.1
